Test results taken from ChEMBL document CHEMBL1149885, “Active core structure of terfestatin A, a new specific inhibitor of auxin signaling” (Bioorg Med Chem, 2008).
Activity calls are given as the source filed them. No cut-off for these calls is given here.

Test system: Arabidopsis
Assay: Inhibition of indole-3-acetic acid-induced GUS reporter gene expression in Arabidopsis BA3 at 50 uM after 5 hrs
Assay type: functional, organism-based
Outline: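 Arabidopsis BA3::GUS seedlings (GUS under an auxin-responsive promoter) were grown vertically for 5 days under continuous light. They were moved into GM (0.5x MS salts, 1% sucrose, B5 vitamins, 0.2 g/L MES, pH 5.8) holding 50 µM derivative plus 1 µM IAA for 5 h. GUS was then stained histochemically with 1 mM X-Gluc at 37 °C for 3–4 h.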

SMILES | Activity
CC(=O)OC[C@H]1O[C@@H](Oc2c(-c3ccccc3)cc(O)c(-c3ccccc3)c2O)[C@H](OC(C)=O)[C@@H](OC(C)=O)[C@@H]1OC(C)=O | inactive
Oc1cc(-c2ccccc2)c(OCC2CCCCC2)c(O)c1-c1ccccc1 | inactive
CCCCOc1c(-c2ccccc2)cc(O)c(-c2ccccc2)c1O | Active
OC[C@H]1O[C@@H](Oc2ccc(O)c(-c3ccccc3)c2O)[C@H](O)[C@@H](O)[C@@H]1O | inactive
COc1c(O[C@@H]2O[C@H](CO)[C@@H](O)[C@H](O)[C@H]2O)c(-c2ccccc2)cc(O)c1-c1ccccc1 | inactive
OC[C@H]1O[C@@H](Oc2c(O)cc(O)cc2-c2ccccc2)[C@H](O)[C@@H](O)[C@@H]1O | inactive
CC(C)COc1c(-c2ccccc2)cc(O)c(-c2ccccc2)c1O | inactive
Cc1ccc(-c2c(O)cc(-c3ccccc3)c(O[C@@H]3O[C@H](CO)[C@@H](O)[C@H](O)[C@H]3O)c2O)cc1 | inactive
CCOC(=O)CCCCOc1ccc(-c2cc(O)c(-c3ccccc3)c(O)c2O[C@@H]2O[C@H](CO)[C@@H](O)[C@H](O)[C@H]2O)cc1 | inactive
Oc1cc(-c2ccccc2)c(OCC2CC2)c(O)c1-c1ccccc1 | inactive
OC[C@H]1O[C@@H](Oc2c(-c3ccccc3)cc(O)c(-c3cccc4ccccc34)c2O)[C@H](O)[C@@H](O)[C@@H]1O (single isomer, unassigned) | inactive
OC[C@H]1O[C@@H](Oc2cc(-c3ccccc3)c(O)cc2-c2ccccc2)[C@H](O)[C@@H](O)[C@@H]1O | Active
COc1cc(-c2ccccc2)c(O[C@H]2O[C@@H](CO)[C@H](O)[C@@H](O)[C@@H]2O)c(O)c1-c1ccccc1 | inactive
COC(=O)c1ccc(-c2cc(O)c(-c3ccccc3)c(O)c2O[C@@H]2O[C@H](CO)[C@@H](O)[C@H](O)[C@H]2O)cc1 | inactive
CCOc1c(-c2ccccc2)cc(O)c(-c2ccccc2)c1O | Active
CCCCCCOc1c(-c2ccccc2)cc(O)c(-c2ccccc2)c1O | inactive
Oc1cc(-c2ccccc2)c(OCCCCCl)c(O)c1-c1ccccc1 | Active
COCOc1c(-c2ccccc2)cc(O)c(-c2ccccc2)c1O | Active
CCCCCOc1c(-c2ccccc2)cc(O)c(-c2ccccc2)c1O | Active
CCCCOc1ccc(-c2cc(O)c(-c3ccccc3)c(O)c2O[C@@H]2O[C@H](CO)[C@@H](O)[C@H](O)[C@H]2O)cc1 | inactive
CCCOc1c(-c2ccccc2)cc(O)c(-c2ccccc2)c1O | Active
CCCCOc1ccc(-c2c(O)cc(-c3ccccc3)c(O[C@@H]3O[C@H](CO)[C@@H](O)[C@H](O)[C@H]3O)c2O)cc1 | inactive
